Where two headings read alike, the source gives them in different places. Marks after values point to notes of the source that are not given here.
Experiments:
HeLa cells [1] = type: cell-based, human; conditions: 1 μM bacteriochlorin, 24 h
Procedure, shortened: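 HeLa cells in 35 mm dishes, attached overnight, then given 1 μM test compound in complete medium for 24 h. After a PBS wash, 5 μg/mL LysoTracker green DND-26, MitoTracker green FM or ER-Tracker green was added for 30 min at 37 °C. Cells were washed again and imaged 5–10 min later by confocal microscopy: 488 nm argon excitation, probe emission 515 ± 10 nm, compound emission >580 nm, 63× water lens. Red/green overlays scored for overlap.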

[2] = tested on: HeLa human cervical cancer cells; experiment: In vitro PDT toxicity on HeLa cells after illumination; type: cell-based; conditions: for phototoxicity per unit uptake (in words) / LD50 (least active compounds) / incubation period needed to exert PDT toxicity (time-course): HeLa; for phototoxicity per unit uptake (in words): normalized to the same uptake level; for LD50: 24 h; for LD50 (least active compounds): 10 J/cm^2 of 732 nm laser; for incubation period needed to exert PDT toxicity (time-course): 0.5 μM, various incubation times, 10 J/cm^2 of 732 nm light
HeLa cells [3] = experiment: Cellular uptake into HeLa cells; type: cell-based, human; conditions: 24 h, highest concentration (20.5 μM)
Procedure, shortened: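 HeLa cells in RPMI with 10% heat-inactivated FBS, seeded at 5000/well and grown 24 h, then exposed 24 h to test compound diluted in complete medium. Cells rinsed with warm PBS, lysed in SOLVABLE 2 h at 37 °C. Lysate fluorescence read at ex 402/em 730 nm against per-compound calibration curves in SOLVABLE. Protein by BCA with BSA standards. Expressed as nmol per mg protein; three experiments.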

[4] = tested on: HeLa human cervical cancer cells; conditions: 24 h, 10 μM
[5] = Photophysical measurements; type: physicochemical; conditions: for Θ f (fluorescence quantum yield) / τS (lifetime of the lowest singlet excited state): Ar-purged methanol; for τS (lifetime of the lowest singlet excited state): fluorescence detection; for Qy(0,0) absorption fwhm / Qy(0,0) absorption λ / Qy(0,0) fluorescence fwhm / Qy(0,0) fluorescence λ: aerated methanol; for Φisc (triplet-excited-state quantum yield, measured directly): Ar-purged solutions; for kic (rate constant for internal conversion of the lowest singlet excited state to the ground state): printed as (x ns)^−1, from Φisc, Φf and τS
[6] = cited from earlier work
[7] = tested on: HeLa human cervical cancer cells; experiment: Dark toxicity on HeLa cells; conditions: no light, at 10 μM
[8] = Ar-purged 2-methyltetrahydrofuran
[9] = freeze–pump–thaw degassed methanol

CC1(C)Cc2cc3[nH]c(cc4nc(cc5[nH]c(cc1n2)cc5CN(CCO)CCO)CC4(C)C)cc3CN(CCO)CCO [Compound 6]
overlap with endoplasmic reticulum probe (ER-Tracker) (HeLa cells [1]): good overlap
phototoxicity per unit uptake (in words) [2]: high values
uptake level (in words) (HeLa cells [3]): Intermediate uptake levels
dark toxicity level [4]: ~50%
τT (lifetime of the lowest triplet excited state) [5, 8]: 190 μs
Θ f (fluorescence quantum yield) [5]: 0.095
τS (lifetime of the lowest singlet excited state) [5]: 3.8 ns
Qy(0,0) absorption fwhm [5]: 18 nm
Qy(0,0) absorption λ [5]: 718 nm
Qy(0,0) fluorescence fwhm [5]: 23 nm
Qy(0,0) fluorescence λ [5]: 724 nm

CC1(C)Cc2cc3[nH]c(cc4nc(cc5[nH]c(cc1n2)cc5C(=O)O)CC4(C)C)cc3C(=O)O [Compound 7]
LD50 [2]: 4000 nM
LD50 (least active compounds) [2]: > 1 µM
uptake level (in words) (HeLa cells [3]): lowest uptake
τT (lifetime of the lowest triplet excited state) [5, 8]: 70 μs
Θ f (fluorescence quantum yield) [5]: 0.077
τS (lifetime of the lowest singlet excited state) [5]: 3.7 ns
Qy(0,0) absorption fwhm [5]: 26 nm
Qy(0,0) absorption λ [5]: 734 nm
Qy(0,0) fluorescence fwhm [5]: 19 nm
Qy(0,0) fluorescence λ [5]: 742 nm

CC[C@H]1c2cc3[nH]c4c(c3C)C(=O)[C@H](C(=O)OC)c4c3nc(cc4[nH]c(cc(n2)[C@@H]1C)c(C(C)=O)c4C)[C@@H](C)[C@@H]3CCC(=O)OC/C=C(\C)CCC[C@H](C)CCC[C@H](C)CCCC(C)C [bacteriopheophytin a]
yield of the lowest triplet excited state [6]: 0.54

CC1(C)Cc2cc3[nH]c(cc4nc(cc5[nH]c(cc1n2)cc5C(=O)/C=C/c1cc(O)cc(O)c1)CC4(C)C)cc3C(=O)/C=C/c1cc(O)cc(O)c1 [Compound 11]
LD50 [2]: 200 nM
uptake level (in words) (HeLa cells [3]): low uptake
τT (lifetime of the lowest triplet excited state) [5, 8]: 78 μs
Θ f (fluorescence quantum yield) [5]: 0.021
τS (lifetime of the lowest singlet excited state) [5]: 3.4 ns
Qy(0,0) absorption fwhm [5]: 35 nm
Qy(0,0) absorption λ [5]: 781 nm
Qy(0,0) fluorescence fwhm [5]: 40 nm
Qy(0,0) fluorescence λ [5]: 800 nm

COCCOCCOCCOCCNCc1cc(CNCCOCCOCCOCCOC)cc(-c2c3nc(cc4[nH]c(cc4-c4ccc(C)cc4)c(OC)c4nc(cc5[nH]c2cc5-c2ccc(C)cc2)C(C)(C)C4)C(C)(C)C3)c1 [Compound 1]
LD50 [2]: 500 nM
uptake level (in words) (HeLa cells [3]): Low to intermediate uptake
Qy(0,0) absorption fwhm [5]: 21 nm
Qy(0,0) absorption λ [5]: 732 nm

CC1(C)Cc2cc3ccc(cc4nc(cc5ccc(cc1n2)[nH]5)CC4(C)C)[nH]3 [8,8,18,18-tetramethylbacteriochlorin, reference compound]
Φf of fluorescence standard ([5]; Ar-purged toluene, Soret and Qx excitation): 0.125

COCCN(CCOC)C(=O)c1cc2cc3nc(cc4[nH]c(cc5nc(cc1[nH]2)CC5(C)C)cc4C(=O)N(CCOC)CCOC)CC3(C)C [Compound 12]
phototoxicity per unit uptake (in words) [2]: high values
uptake level (in words) (HeLa cells [3]): highest uptake
τT (lifetime of the lowest triplet excited state) [5, 8]: 105 μs
Θ f (fluorescence quantum yield) [5]: 0.10
τS (lifetime of the lowest singlet excited state) [5]: 3.3 ns
Qy(0,0) absorption fwhm [5]: 20 nm
Qy(0,0) absorption λ [5]: 727 nm
Qy(0,0) fluorescence fwhm [5]: 27 nm
Qy(0,0) fluorescence λ [5]: 733 nm

CC1(C)Cc2cc3[nH]c(cc4nc(cc5[nH]c(cc1n2)cc5C(=O)N(CCN)CCN)CC4(C)C)cc3C(=O)N(CCN)CCN [Compound 9]
LD50 [2]: 800 nM
phototoxicity per unit uptake (in words) [2]: much lower values
uptake level (in words) (HeLa cells [3]): low uptake
Θ f (fluorescence quantum yield) [5]: 0.12
τS (lifetime of the lowest singlet excited state) [5]: 3.5 ns
Φisc (triplet-excited-state quantum yield, measured directly) [5]: 0.57
Qy(0,0) absorption fwhm [5]: 19 nm
Qy(0,0) absorption λ [5]: 729 nm
Qy(0,0) fluorescence fwhm [5]: 24 nm
Qy(0,0) fluorescence λ [5]: 735 nm
τT (lifetime of the lowest triplet excited state) ([5]; freeze–pump–thaw degassed ethanol): 54 ^l μs
kic (rate constant for internal conversion of the lowest singlet excited state to the ground state) [5]: 11.4 (ns)^−1

C1=Cc2nc1c(-c1ccccc1)c1nc(c(-c3ccccc3)c3ccc([nH]3)c(-c3ccccc3)c3ccc([nH]3)c2-c2ccccc2)C=C1 [free base tetraphenylporphyrin, tetraphenylporphyrin]
Φf of fluorescence standard ([6]; in toluene ref 33): 0.090

CC1(C)Cc2cc3[nH]c(cc4nc(cc5[nH]c(cc1n2)cc5C(=O)NCCN)CC4(C)C)cc3C(=O)NCCN [Compound 8]
overlap with endoplasmic reticulum probe (ER-Tracker) (HeLa cells [1]): hardly any overlap
LD50 [2]: 3000 nM
incubation period needed to exert PDT toxicity (time-course) [2]: longest incubation times
LD50 (least active compounds) [2]: > 1 µM
phototoxicity per unit uptake (in words) [2]: much lower values
uptake level (in words) (HeLa cells [3]): Intermediate uptake levels
Θ f (fluorescence quantum yield) [5]: 0.13
τS (lifetime of the lowest singlet excited state) [5]: 4.0 ns
Qy(0,0) absorption fwhm [5]: 23 nm
Qy(0,0) absorption λ [5]: 742 nm
Qy(0,0) fluorescence fwhm [5]: 25 nm
Qy(0,0) fluorescence λ [5]: 750 nm
τT (lifetime of the lowest triplet excited state) [5, 9]: 77 ^k μs

CC1(C)Cc2cc3[nH]c(cc4nc(cc5[nH]c(cc1n2)cc5C#CC[N+](C)(C)C)CC4(C)C)cc3C#CC[N+](C)(C)C.[Cl-].[Cl-] [Compound 5]
dark toxicity level [7]: ~50%
LD50 (least active compounds) [2]: > 1 µM
phototoxicity per unit uptake (in words) [2]: much lower values
uptake level (in words) (HeLa cells [3]): Intermediate uptake levels
Θ f (fluorescence quantum yield) [5]: 0.11
τS (lifetime of the lowest singlet excited state) [5]: 3.8 ns
Qy(0,0) absorption fwhm [5]: 16 nm
Qy(0,0) absorption λ [5]: 749 nm
Qy(0,0) fluorescence fwhm [5]: 22 nm
Qy(0,0) fluorescence λ [5]: 754 nm
τT (lifetime of the lowest triplet excited state) [5, 9]: 104 ^k μs

CC1(C)Cc2cc3[nH]c(cc4nc(cc5[nH]c(cc1n2)cc5-c1cc(O)cc(O)c1)CC4(C)C)cc3-c1cc(O)cc(O)c1 [Compound 4]
overlap with endoplasmic reticulum probe (ER-Tracker) (HeLa cells [1]): high degree of localization
incubation period needed to exert PDT toxicity (time-course) [2]: most rapid toxicity
phototoxicity per unit uptake (in words) [2]: high values
τT (lifetime of the lowest triplet excited state) [5, 8]: 190 μs
Θ f (fluorescence quantum yield) [5]: 0.12
τS (lifetime of the lowest singlet excited state) [5]: 3.7 ns
Φisc (triplet-excited-state quantum yield, measured directly) [5]: 0.41
Qy(0,0) absorption fwhm [5]: 21 nm
Qy(0,0) absorption λ [5]: 732 nm
Qy(0,0) fluorescence fwhm [5]: 26 nm
Qy(0,0) fluorescence λ [5]: 737 nm
kic (rate constant for internal conversion of the lowest singlet excited state to the ground state) [5]: 7.7 (ns)^−1

CC1(C)Cc2cc3[nH]c(cc4nc(cc5[nH]c(cc1n2)cc5-c1cc(OCCO)cc(OCCO)c1)CC4(C)C)cc3-c1cc(OCCO)cc(OCCO)c1 [Compound 3]
phototoxicity per unit uptake (in words) [2]: high values
τT (lifetime of the lowest triplet excited state) [5, 8]: 159 μs
Θ f (fluorescence quantum yield) [5]: 0.15
τS (lifetime of the lowest singlet excited state) [5]: 3.0 ns
Qy(0,0) absorption fwhm [5]: 19 nm
Qy(0,0) absorption λ [5]: 732 nm
Qy(0,0) fluorescence fwhm [5]: 24 nm
Qy(0,0) fluorescence λ [5]: 738 nm

CC1(C)Cc2cc3[nH]c(cc4nc(cc5[nH]c(cc1n2)cc5C(=O)N1CC[N+](C)(C)CC1)CC4(C)C)cc3C(=O)N1CC[N+](C)(C)CC1.[Cl-].[Cl-] [Compound 10]
phototoxicity per unit uptake (in words) [2]: much lower values
uptake level (in words) (HeLa cells [3]): low uptake
Θ f (fluorescence quantum yield) [5]: 0.12
τS (lifetime of the lowest singlet excited state) [5]: 3.8 ns
Qy(0,0) absorption fwhm [5]: 21 nm
Qy(0,0) absorption λ [5]: 731 nm
Qy(0,0) fluorescence fwhm [5]: 28 nm
Qy(0,0) fluorescence λ [5]: 740 nm
τT (lifetime of the lowest triplet excited state) [5, 9]: 100 ^k μs
